According to ChEMBL document CHEMBL1121421, “2,4-Diamino-5-benzylpyrimidines and analogues as antibacterial agents. 2. C-Alkylation of pyrimidines with Mannich bases and application to the synthesis of trimethoprim and analogues” (J Med Chem, 1980):
pIC50: −log10 of the molar value. In brackets after ≈: the same amount, converted by molar mass.

Key:
[1] = tested on: Shigella dysenteriae; experiment: Antibacterial activity against of against Shig dysentariae CN 1523.; assay type: functional
[2] = tested on: Staphylococcus aureus; experiment: Antibacterial activity against Staphylococcus aureus CN491.; assay type: functional
[3] = tested on: Streptococcus pyogenes; experiment: Antibacterial activity against Streptococcus pyogenes CN10; assay type: functional
[4] = tested on: Escherichia coli; experiment: Antibacterial activity against Escherichia coli CN314.; assay type: functional
[5] = tested on: Klebsiella pneumoniae; experiment: Antibacterial activity against Klebsiella pneumoniae CN 3632.; assay type: functional
[6] = tested on: Proteus vulgaris; experiment: Antibacterial activity against Proteus vulgaris CN 329.; assay type: functional
[7] = tested on: Salmonella; experiment: Antibacterial activity against typhi CN512.; assay type: functional, salmonella typhosa
[8] = biological target: T1, Dihydrofolate reductase (Rattus norvegicus) (UniProt Q920D2); experiment: (§1) Inhibitory activity against Dihydrofolate reductase enzyme purified from rat liver.; set-up: scale not given: the % may be the effect or the level left
T1 sequence (whole entry): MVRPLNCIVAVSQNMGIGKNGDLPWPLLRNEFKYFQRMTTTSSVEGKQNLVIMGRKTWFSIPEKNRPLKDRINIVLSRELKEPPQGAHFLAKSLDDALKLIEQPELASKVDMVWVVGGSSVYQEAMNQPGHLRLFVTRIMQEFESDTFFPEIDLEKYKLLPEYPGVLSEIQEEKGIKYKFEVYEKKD
In short: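 Partially purified rat liver dihydrofolate reductase in phosphate buffer. Compound was preincubated with enzyme and buffer for 5 min at 37 °C. NADPH was then added, followed by FH₂ to start the reaction. IC₅₀ (50% drop in reaction rate) was taken from titrations over three to six compound concentrations. Otherwise the value is the percent inhibition at the highest concentration tested.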

[9] = biological target: Bifunctional dihydrofolate reductase-thymidylate synthase (Plasmodium berghei str. ANKA, UniProt Q27713); experiment: Inhibitory activity against Dihydrofolate reductase enzyme purified from Plasmodium berghei.; details: read-out: I50
Bifunctional dihydrofolate reductase-thymidylate synthase, sequence (Q27713 whole entry): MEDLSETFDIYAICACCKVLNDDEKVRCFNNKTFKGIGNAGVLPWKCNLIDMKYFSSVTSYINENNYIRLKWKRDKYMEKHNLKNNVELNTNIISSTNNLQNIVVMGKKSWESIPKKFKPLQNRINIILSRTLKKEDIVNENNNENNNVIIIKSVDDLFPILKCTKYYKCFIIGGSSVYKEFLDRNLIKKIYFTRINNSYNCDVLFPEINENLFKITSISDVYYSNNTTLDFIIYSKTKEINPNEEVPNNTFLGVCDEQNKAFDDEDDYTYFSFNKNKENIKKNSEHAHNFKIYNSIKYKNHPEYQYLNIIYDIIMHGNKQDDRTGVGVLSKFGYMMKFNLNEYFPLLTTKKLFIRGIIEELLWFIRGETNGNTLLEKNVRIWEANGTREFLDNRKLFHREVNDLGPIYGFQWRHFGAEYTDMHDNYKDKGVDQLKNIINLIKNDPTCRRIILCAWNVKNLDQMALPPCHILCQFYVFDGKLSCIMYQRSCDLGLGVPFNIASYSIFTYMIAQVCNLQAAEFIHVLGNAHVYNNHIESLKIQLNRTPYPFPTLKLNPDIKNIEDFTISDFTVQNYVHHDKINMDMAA

[10] = biological target: T2, Dihydrofolate reductase (Rattus norvegicus, UniProt Q920D2); experiment: as §1; details: read-out: I50
T2 sequence (Q920D2 whole entry): T1 sequence (whole entry)

[11] = tested on: Serratia marcescens; experiment: Antibacterial activity against of against Serr. marcescens CN 398.; assay type: functional

For COc1cc(Cc2c[n+](C)c(N)nc2N)cc(OC)c1OC.[I-], the MIC [1] was 25 µg/mL, the MIC [2] was 50 µg/mL and the MIC [3] was 50 µg/mL. For the same compound, the MIC [4] was 50 µg/mL, the MIC [5] was > 100 µg/mL and the MIC [6] was > 100 µg/mL. For the same compound, the MIC [7] was 25 µg/mL and the Activity [8] was 41%.

COc1cc(Cc2cnc(N)nc2N)cc(OC)c1O [4-HYDROXYTRIMETHOPRIM] showed an MIC [2] of 0.5 µg/mL (≈ 1.81 µM), a pIC50 [9] of 6.52 and an MIC [3] of 0.5 µg/mL (≈ 1.81 µM). The MIC [4] was 0.125 µg/mL (≈ 0.452 µM), the MIC [6] was 2 µg/mL (≈ 7.24 µM) and the MIC [7] was 0.03 µg/mL (≈ 0.109 µM). For the same compound, the pIC50 [10] was 4.04.

In the case of COc1cc(Cc2cnc(N)nc2N)cc(OC)c1OC [TRIMETHOPRIM], the MIC [1] was 0.1 µg/mL (≈ 0.344 µM), the MIC [2] was 1 µg/mL (≈ 3.44 µM) and the MIC [3] was 0.3 µg/mL (≈ 1.03 µM). For the same compound, the MIC [4] was 0.3 µg/mL (≈ 1.03 µM), the MIC [5] was 0.3 µg/mL (≈ 1.03 µM) and the MIC [6] was 1 µg/mL (≈ 3.44 µM). The MIC [7] was 0.3 µg/mL (≈ 1.03 µM) and the MIC [11] was 3 µg/mL (≈ 10.3 µM).

COc1cc(Cc2c(N)nc(N)nc2O)cc(OC)c1O was tested, and the MIC [1] was > 100 µg/mL, the MIC [2] was > 100 µg/mL and the MIC [3] was > 100 µg/mL. The MIC [4] was > 100 µg/mL, the MIC [5] was > 100 µg/mL and the MIC [6] was > 100 µg/mL. The MIC [7] was > 100 µg/mL and the MIC [11] was > 100 µg/mL.

Compound COc1cc(Cc2c(C)nc(N)nc2N)cc(OC)c1OC has an MIC [1] of 30 µg/mL (≈ 98.6 µM), an MIC [2] of 30 µg/mL (≈ 98.6 µM) and an MIC [3] of 30 µg/mL (≈ 98.6 µM). The MIC [4] was 30 µg/mL (≈ 98.6 µM), the MIC [5] was > 100 µg/mL and the MIC [6] was > 100 µg/mL. The MIC [7] was 30 µg/mL (≈ 98.6 µM) and the MIC [11] was > 100 µg/mL.
